Assays:
[1] = molecular target: T1, Adenosine receptor A1 (Homo sapiens) (UniProt P30542); assay: Allosteric enhancement of human adenosine A1 receptor expressed in CHO cells assessed as increase of [3H]CCPA Bmax at 10 uM after 90 mins; type: cell-based
T1 sequence (whole entry): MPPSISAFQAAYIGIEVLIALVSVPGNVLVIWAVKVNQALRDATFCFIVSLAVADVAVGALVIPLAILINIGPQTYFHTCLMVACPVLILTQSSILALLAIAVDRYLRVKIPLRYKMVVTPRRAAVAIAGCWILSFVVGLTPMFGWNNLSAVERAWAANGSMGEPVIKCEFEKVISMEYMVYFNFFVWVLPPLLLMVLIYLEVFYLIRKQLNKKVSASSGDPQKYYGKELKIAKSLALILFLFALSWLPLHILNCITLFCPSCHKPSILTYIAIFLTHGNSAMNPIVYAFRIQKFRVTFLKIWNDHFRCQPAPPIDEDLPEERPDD
In short: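 Saturation of [3H]CCPA (0.05–20 nM) on hA1CHO membranes in 50 mM Tris-HCl, pH 7.4, with or without compound at final 10 μM. Triplicate, 25 °C, 90 min. Nonspecific binding defined with 1 μM R-PIA. Filter-bound radioactivity counted. KD and Bmax fitted by weighted nonlinear least squares; Bmax shift versus control. Mean ± SEM, n=3.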

[2] = molecular target: T1, Adenosine receptor A1 (Homo sapiens); assay: Displacement of [3H]DPCPX from human adenosine A1 receptor expressed in CHO cells at 10 uM after 120 mins by scintillation counting
[3] = molecular target: T1, Adenosine receptor A1 (Homo sapiens); assay: Allosteric enhancement of human adenosine A1 receptor expressed in CHO cells assessed as inhibition of forskolin-induced cAMP production at 10 uM after 10 mins; type: functional, cell-based
In short: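 Whole hA1CHO cells (10⁶/mL) preincubated 10 min at 37 °C in phosphate buffer with adenosine deaminase (1.0 IU/mL) and Ro 20-1724 (0.5 mM). Compound alone at 10 μM for a further 10 min; forskolin 1 μM for 5 min. TCA stop, ether extraction, cAMP by [3H]-cAMP protein-binding competition assay. Expressed as pmol/10⁶ cells; mean ± SEM, three experiments.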

[4] = molecular target: T1, Adenosine receptor A1 (Homo sapiens); assay: Allosteric enhancement of human adenosine A1 receptor expressed in CHO cells assessed as inhibition of CCPA-induced cAMP production at 100 nM after 10 mins; type: functional, cell-based
In short: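 Intact hA1CHO cells (10⁶/mL) in phosphate buffer with adenosine deaminase 1.0 IU/mL and Ro 20-1724 0.5 mM, preincubated 10 min at 37 °C. Compound 100 nM plus CCPA 1 pM added for 10 min, then forskolin 1 μM for 5 min. Stopped with cold 6% TCA, ether-extracted. cAMP measured by [3H]-cAMP competition with adrenal binding protein (4 °C, 150 min). pmol/10⁶ cells, mean ± SEM of three.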

[5] = molecular target: Adenosine receptor A2a (Homo sapiens) (UniProt P29274); assay: Displacement of [3H]ZM 241385 from human adenosine A2A receptor expressed in CHO cells at 10 uM after 60 mins by scintillation counting; type: cell-based
In short: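 hA2ACHO membranes in 50 mM Tris HCl, 10 mM MgCl2, pH 7.4, 4 °C for 60 min. [3H]ZM 241385 given as 1 nM in methods and 2 nM in table footnote. Compound at 10 μM from 100-fold DMSO stock, 1% DMSO final. Nonspecific binding with 1 μM ZM 241385. Filtration and scintillation counting. Percent inhibition of control specific binding, ±SEM, n=3.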

[6] = molecular target: T2, Adenosine receptor A3 (Homo sapiens) (UniProt P0DMS8); assay: Displacement of [3H]MRE-3008-F20 from human adenosine A3 receptor expressed in CHO cells at 10 uM after 120 mins by scintillation counting
T2 sequence (whole entry): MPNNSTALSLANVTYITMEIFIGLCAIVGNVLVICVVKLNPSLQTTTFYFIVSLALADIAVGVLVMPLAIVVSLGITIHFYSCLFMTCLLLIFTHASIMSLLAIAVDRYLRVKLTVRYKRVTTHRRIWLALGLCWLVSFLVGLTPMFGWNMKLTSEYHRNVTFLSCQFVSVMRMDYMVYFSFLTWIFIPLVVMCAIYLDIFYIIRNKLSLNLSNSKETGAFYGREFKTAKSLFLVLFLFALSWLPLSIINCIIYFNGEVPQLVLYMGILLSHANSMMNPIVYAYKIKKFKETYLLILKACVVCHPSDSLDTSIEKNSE

[7] = molecular target: T1, Adenosine receptor A1 (Homo sapiens); assay: Allosteric enhancement of human adenosine A1 receptor expressed in CHO cells assessed as increase of CCPA Ki at 10 uM after 90 mins by [3H]DPCPX radioligand binding assay; type: cell-based
In short: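 hA1CHO membranes (50 mM Tris-HCl, pH 7.4, adenosine deaminase-treated). [3H]DPCPX 1 nM competed by CCPA (0.01 nM–1 μM) with or without test compound at 10 μM. Triplicate, 90 min at 25 °C. Nonspecific binding taken with 1 μM DPCPX. Filtration, then scintillation counting. Ki by Cheng–Prusoff. Shift = Ki(CCPA)/Ki(CCPA+enhancer). Mean ± SEM, n=3.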

Sequence of Adenosine receptor A2a (Homo sapiens) (P29274 whole entry): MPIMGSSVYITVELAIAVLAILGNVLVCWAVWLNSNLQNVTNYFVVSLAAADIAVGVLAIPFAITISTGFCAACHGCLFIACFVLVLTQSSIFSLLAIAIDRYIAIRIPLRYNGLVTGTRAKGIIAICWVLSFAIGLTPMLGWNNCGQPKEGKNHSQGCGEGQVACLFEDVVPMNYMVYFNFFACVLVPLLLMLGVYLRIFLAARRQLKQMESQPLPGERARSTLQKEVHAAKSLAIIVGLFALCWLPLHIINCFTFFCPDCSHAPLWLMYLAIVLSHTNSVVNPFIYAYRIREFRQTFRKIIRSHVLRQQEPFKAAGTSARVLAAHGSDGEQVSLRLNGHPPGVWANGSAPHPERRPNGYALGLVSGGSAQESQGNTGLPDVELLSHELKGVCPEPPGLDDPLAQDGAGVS

SMILES: Nc1scc(CN2CCN3c4ccc(Cl)cc4CC3C2)c1C(=O)c1ccc(Cl)cc1 (stereo unspecified)
- fold change (FC) [1]: 1.2
- inhibition [2]: 1%
- inhibition [3]: 7%
- inhibition [4]: 11%
- inhibition [5]: 4%
- inhibition [6]: 1%
- fold change (FC) [7]: 1.1

SMILES: COc1ccc2c(c1)cc1n2CCN(Cc2csc(N)c2C(=O)c2ccc(Cl)cc2)C1
- fold change (FC) [1]: 4.8
- inhibition [2]: 1%
- inhibition [3]: 43%
- inhibition [4]: 41%
- inhibition [5]: 0%
- inhibition [6]: 6%
- fold change (FC) [7]: 3.7

SMILES: CC(C)N(Cc1c(Br)sc(N)c1C(=O)c1ccc(Cl)cc1)C(C)C
- fold change (FC) [1]: 1.5
- inhibition [2]: 1%
- inhibition [3]: 12%
- inhibition [4]: 14%
- inhibition [5]: 1%
- inhibition [6]: 3%
- fold change (FC) [7]: 1.4

SMILES: Nc1scc(CN2CCC3(CC2)Oc2cccc(F)c2O3)c1C(=O)c1ccc(Cl)cc1
- fold change (FC) [1]: 6.5
- inhibition [2]: 1%
- inhibition [3]: 56%
- inhibition [4]: 52%
- inhibition [5]: 1%
- inhibition [6]: 7%
- fold change (FC) [7]: 6.3

SMILES: C=CCN(CC=C)Cc1c(-c2ccccc2)sc(N)c1C(=O)c1ccc(Cl)cc1
- fold change (FC) [1]: 4.2
- inhibition [2]: 3%
- inhibition [3]: 36%
- inhibition [4]: 34%
- inhibition [5]: 1%
- inhibition [6]: 5%
- fold change (FC) [7]: 3.9

SMILES: Nc1scc(CN2CCc3[nH]c4ccccc4c3C2)c1C(=O)c1ccc(Cl)cc1
- fold change (FC) [1]: 1
- inhibition [2]: 0%
- inhibition [3]: 3%
- inhibition [4]: 11%
- inhibition [5]: 1%
- inhibition [6]: 1%
- fold change (FC) [7]: 1

SMILES: CCN(CC)Cc1csc(N)c1C(=O)c1ccc(Cl)cc1
- fold change (FC) [1]: 1
- inhibition [2]: 0%
- inhibition [3]: 5%
- inhibition [4]: 12%
- inhibition [5]: 1%
- inhibition [6]: 2%
- fold change (FC) [7]: 1

SMILES: CCCN(CCC)Cc1csc(N)c1C(=O)c1ccc(Cl)cc1
- fold change (FC) [1]: 1.2
- inhibition [2]: 4%
- inhibition [3]: 9%
- inhibition [4]: 10%
- inhibition [5]: 0%
- inhibition [6]: 5%
- fold change (FC) [7]: 1.1

SMILES: CCCN(CCC)Cc1c(-c2ccccc2)sc(N)c1C(=O)c1ccc(Cl)cc1
- fold change (FC) [1]: 3.1
- inhibition [2]: 1%
- inhibition [3]: 28%
- inhibition [4]: 29%
- inhibition [5]: 1%
- inhibition [6]: 11%
- fold change (FC) [7]: 2.5

SMILES: Nc1scc(CN2CCn3c(cc4cc(Cl)ccc43)C2)c1C(=O)c1ccc(Cl)cc1
- fold change (FC) [1]: 7.4
- inhibition [2]: 4%
- inhibition [3]: 64%
- inhibition [4]: 60%
- inhibition [5]: 0%
- inhibition [6]: 4%
- fold change (FC) [7]: 6.9

SMILES: CN(Cc1ccccc1)Cc1csc(N)c1C(=O)c1ccc(Cl)cc1
- fold change (FC) [1]: 4.4
- inhibition [2]: 1%
- inhibition [3]: 42%
- inhibition [4]: 40%
- inhibition [5]: 1%
- inhibition [6]: 7%
- fold change (FC) [7]: 4

SMILES: CN(Cc1c(-c2ccccc2)sc(N)c1C(=O)c1ccc(Cl)cc1)C(C)(C)C
- fold change (FC) [1]: 1.3
- inhibition [2]: 5%
- inhibition [3]: 10%
- inhibition [4]: 13%
- inhibition [5]: 1%
- inhibition [6]: 10%
- fold change (FC) [7]: 1.3

SMILES: Cn1c2c(c3ccccc31)CN(Cc1csc(N)c1C(=O)c1ccc(Cl)cc1)CC2
- fold change (FC) [1]: 3.1
- inhibition [2]: 2%
- inhibition [3]: 28%
- inhibition [4]: 27%
- inhibition [5]: 1%
- inhibition [6]: 2%
- fold change (FC) [7]: 2.9

SMILES: CC(C)N(Cc1csc(N)c1C(=O)c1ccc(Cl)cc1)C(C)C
- fold change (FC) [1]: 1
- inhibition [2]: 1%
- inhibition [3]: 4%
- inhibition [4]: 14%
- inhibition [5]: 0%
- inhibition [6]: 3%
- fold change (FC) [7]: 1

SMILES: Nc1scc(COc2ccccc2)c1C(=O)c1ccc(Cl)cc1
- fold change (FC) [1]: 1.3
- inhibition [2]: 1%
- inhibition [3]: 9%
- inhibition [4]: 11%
- inhibition [5]: 0%
- inhibition [6]: 2%
- fold change (FC) [7]: 1.2

SMILES: CCN(CC)Cc1c(-c2ccccc2)sc(N)c1C(=O)c1ccc(Cl)cc1
- fold change (FC) [1]: 2.8
- inhibition [2]: 1%
- inhibition [3]: 25%
- inhibition [4]: 27%
- inhibition [5]: 5%
- inhibition [6]: 9%
- fold change (FC) [7]: 2.4

SMILES: Nc1scc(CN2CCc3[nH]c4ccc(Cl)cc4c3C2)c1C(=O)c1ccc(Cl)cc1
- fold change (FC) [1]: 1.2
- inhibition [2]: 2%
- inhibition [3]: 8%
- inhibition [4]: 13%
- inhibition [5]: 1%
- inhibition [6]: 1%
- fold change (FC) [7]: 1.1

SMILES: Nc1sc(-c2ccccc2)c(CN(C2CCCCC2)C2CCCCC2)c1C(=O)c1ccc(Cl)cc1
- fold change (FC) [1]: 3.5
- inhibition [2]: 6%
- inhibition [3]: 31%
- inhibition [4]: 28%
- inhibition [5]: 1%
- inhibition [6]: 7%
- fold change (FC) [7]: 3.2

SMILES: Cc1ccc(OCc2csc(N)c2C(=O)c2ccc(Cl)cc2)cc1
- fold change (FC) [1]: 1.3
- inhibition [2]: 5%
- inhibition [3]: 11%
- inhibition [4]: 16%
- inhibition [5]: 1%
- inhibition [6]: 11%
- fold change (FC) [7]: 1.4

SMILES: CC(C)N(Cc1c(-c2ccccc2)sc(N)c1C(=O)c1ccc(Cl)cc1)C(C)C
- fold change (FC) [1]: 1.2
- inhibition [2]: 5%
- inhibition [3]: 9%
- inhibition [4]: 12%
- inhibition [5]: 6%
- inhibition [6]: 11%
- fold change (FC) [7]: 1.3

SMILES: CN(Cc1csc(N)c1C(=O)c1ccc(Cl)cc1)c1ccc(C(F)(F)F)cc1
- fold change (FC) [1]: 3.2
- inhibition [2]: 3%
- inhibition [3]: 29%
- inhibition [4]: 31%
- inhibition [5]: 0%
- inhibition [6]: 4%
- fold change (FC) [7]: 2.8

SMILES: Nc1sc(-c2ccccc2)c(CN2CCCCC2)c1C(=O)c1ccc(Cl)cc1
- fold change (FC) [1]: 2.9
- inhibition [2]: 1%
- inhibition [3]: 24%
- inhibition [4]: 22%
- inhibition [5]: 1%
- inhibition [6]: 7%
- fold change (FC) [7]: 2.7

SMILES: CN(C)Cc1c(-c2ccccc2)sc(N)c1C(=O)c1ccc(Cl)cc1
- fold change (FC) [1]: 1.1
- inhibition [2]: 1%
- inhibition [3]: 6%
- inhibition [4]: 10%
- inhibition [5]: 1%
- inhibition [6]: 2%
- fold change (FC) [7]: 1

SMILES: CC(C)(C)c1ccc2c(c1)OC1(CCN(Cc3csc(N)c3C(=O)c3ccc(Cl)cc3)CC1)O2
- fold change (FC) [1]: 6.3
- inhibition [2]: 1%
- inhibition [3]: 51%
- inhibition [4]: 55%
- inhibition [5]: 0%
- inhibition [6]: 12%
- fold change (FC) [7]: 6

SMILES: CN(Cc1csc(N)c1C(=O)c1ccc(Cl)cc1)c1ccc(F)cc1
- fold change (FC) [1]: 3.2
- inhibition [2]: 3%
- inhibition [3]: 28%
- inhibition [4]: 26%
- inhibition [5]: 2%
- inhibition [6]: 4%
- fold change (FC) [7]: 3.4

SMILES: Cc1sc(N)c(C(=O)c2cccc(C(F)(F)F)c2)c1C
- fold change (FC) [1]: 1.3
- inhibition [2]: 0%
- inhibition [3]: 18%
- inhibition [4]: 20%
- inhibition [5]: 0%
- fold change (FC) [7]: 1.6
